Laboratory results as given in ChEMBL document CHEMBL1153856, “Synthesis and spectral characterization of a new class of N-(N-methylpiperazinoacetyl)-2,6-diarylpiperidin-4-ones: antimicrobial, analgesic and antipyretic studies” (2009).
In brackets after ≈: the same amount, converted by molar mass.

Columns and labels:
Type in all cases: functional
Mus musculus [1] = assay: Analgesic activity in albino mouse assessed as inhibition of acetic acid-induced writhing response at 30 mg/kg, po administered 1 hr prior to acetic acid challenge relative to control
Method in brief: (§1)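 Albino mice of both sexes, 20–25 g, n = 6 per group. Doses of 30, 60 or 90 mg/kg were given orally as suspensions in 1% sodium CMC. 1 h later, 1% acetic acid in normal saline (10 mL/kg) was injected ip. Complete extension of either hind limb counted as a writhe. Counting started 5 min after injection and ran 30 min. Results are % inhibition = [1 − T/C] × 100 versus vehicle controls, mean ± SEM.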

Rattus norvegicus [2] = assay: Antipyretic activity against brewer's yeast-induced hyperthermia in Wistar rat assessed as change in rectal temperature at 60 mg/kg, po after 90 mins
Method in brief: (§2)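 Wistar rats of both sexes, 200–250 g, received brewer's yeast in normal saline sc. Rectal temperature was taken with a digital thermometer (precision 0.1 °C). At 18 h, rats whose temperature had risen 0.3–0.5 °C were selected. Test compounds (30 or 60 mg/kg) or indomethacin (5 mg/kg) were given orally in 1% CMC; controls received vehicle only. Temperature was measured at 30, 60, 90, 120 and 150 min, mean ± SEM.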

Pseudomonas aeruginosa = assay: Antimicrobial activity against Pseudomonas aeruginosa after 24 hrs by twofold serial dilution method
Method in brief: (§3)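 Twofold serial broth dilution in nutrient broth at pH 7.4 ± 0.2. Compound stocks were 1 mg/mL in DMSO, diluted 1:5 into seeded broth, then six serial dilutions. Inocula came from 24 h nutrient-agar cultures, final 10⁵ cfu/mL. Incubation was 37 ± 1 °C for 24 h, with growth and solvent controls. MIC was read visually; ciprofloxacin was the standard.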

Candida albicans = assay: Antimicrobial activity against Candida albicans after 72 to 96 hrs by twofold serial dilution method
Method in brief: (§4)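 Twofold serial broth dilution in Sabouraud dextrose broth at pH 5.6. Spores came from 1–7-day Sabouraud agar slants, final inoculum 1.1–1.5 × 10² cfu/mL. Compound stocks were 1 mg/mL in DMSO, diluted 1:5 into seeded broth, then six serial dilutions. Incubation was 28 ± 1 °C for 72–96 h, with growth and solvent controls. MIC was read visually; amphotericin B was the standard.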

Mus musculus [3] = assay: Analgesic activity in albino mouse assessed as inhibition of acetic acid-induced writhing response at 60 mg/kg, po administered 1 hr prior to acetic acid challenge relative to control; method in brief: as §1
Rattus norvegicus [4] = assay: Antipyretic activity against brewer's yeast-induced hyperthermia in Wistar rat assessed as change in rectal temperature at 60 mg/kg, po after 60 mins; method in brief: as §2
Rattus norvegicus [5] = assay: Antipyretic activity against brewer's yeast-induced hyperthermia in Wistar rat assessed as change in rectal temperature at 30 mg/kg, po after 150 mins; method in brief: as §2
Rattus norvegicus [6] = assay: Antipyretic activity against brewer's yeast-induced hyperthermia in Wistar rat assessed as change in rectal temperature at 60 mg/kg, po after 30 mins; method in brief: as §2
Rattus norvegicus [7] = assay: Antipyretic activity against brewer's yeast-induced hyperthermia in Wistar rat assessed as change in rectal temperature at 60 mg/kg, po after 150 mins; method in brief: as §2
[8] = test system: Salmonella enterica subsp. enterica serovar Typhi str. CT18; assay: Antimicrobial activity against Salmonella typhi after 24 hrs by twofold serial dilution method; method in brief: as §3
Mus musculus [9] = assay: Analgesic activity in albino mouse assessed as inhibition of acetic acid-induced writhing response at 90 mg/kg, po administered 1 hr prior to acetic acid challenge relative to control; method in brief: as §1
Rhizopus = assay: Antimicrobial activity against Rhizopus sp. after 72 to 96 hrs by twofold serial dilution method; method in brief: as §4
Rattus norvegicus [10] = assay: Antipyretic activity against brewer's yeast-induced hyperthermia in Wistar rat assessed as change in rectal temperature at 60 mg/kg, po after 120 mins; method in brief: as §2
Rattus norvegicus [11] = assay: Antipyretic activity against brewer's yeast-induced hyperthermia in Wistar rat assessed as change in rectal temperature at 30 mg/kg, po after 120 mins; method in brief: as §2
Rattus norvegicus [12] = assay: Antipyretic activity against brewer's yeast-induced hyperthermia in Wistar rat assessed as change in rectal temperature at 30 mg/kg, po after 90 mins; method in brief: as §2
Rattus norvegicus [13] = assay: Antipyretic activity against brewer's yeast-induced hyperthermia in Wistar rat assessed as change in rectal temperature at 30 mg/kg, po after 60 mins; method in brief: as §2
Rattus norvegicus [14] = assay: Antipyretic activity against brewer's yeast-induced hyperthermia in Wistar rat assessed as change in rectal temperature at 30 mg/kg, po after 30 mins; method in brief: as §2
Aspergillus flavus = assay: Antimicrobial activity against Aspergillus flavus after 72 to 96 hrs by twofold serial dilution method; method in brief: as §4
Aspergillus niger = assay: Antimicrobial activity against Aspergillus niger after 72 to 96 hrs by twofold serial dilution method; method in brief: as §4
Klebsiella pneumoniae = assay: Antimicrobial activity against Klebsiella pneumoniae after 24 hrs by twofold serial dilution method; method in brief: as §3
Escherichia coli = assay: Antimicrobial activity against Escherichia coli after 24 hrs by twofold serial dilution method; method in brief: as §3
Staphylococcus aureus = assay: Antimicrobial activity against Staphylococcus aureus after 24 hrs by twofold serial dilution method; method in brief: as §3

Row | Compound | inhibition in vivo at 30 mg/kg (Mus musculus [1]) | Activity (Rattus norvegicus [2]) | MIC (Pseudomonas aeruginosa) | MIC (Candida albicans) | inhibition in vivo at 60 mg/kg (Mus musculus [3]) | Activity (Rattus norvegicus [4]) | Activity (Rattus norvegicus [5]) | Activity (Rattus norvegicus [6]) | Activity (Rattus norvegicus [7]) | MIC [8] | inhibition in vivo at 90 mg/kg (Mus musculus [9]) | MIC (Rhizopus) | Activity (Rattus norvegicus [10]) | Activity (Rattus norvegicus [11]) | Activity (Rattus norvegicus [12]) | Activity (Rattus norvegicus [13]) | Activity (Rattus norvegicus [14]) | MIC (Aspergillus flavus) | MIC (Klebsiella pneumoniae) | MIC (Escherichia coli) | other results
1 | CC1C(=O)C(C)C(c2ccc(Cl)cc2)N(C(=O)CN2CCN(C)CC2)C1c1ccc(Cl)cc1 (stereo not drawn) | 22.5% | 37.75 °C | 12.5 µg/mL (≈ 25.6 µM) | 12.5 µg/mL (≈ 25.6 µM) | 36.5% | 37.85 °C | 37.4 °C | 37.92 °C | 37.3 °C | 50 µg/mL (≈ 102 µM) | 38.9% | 6.25 µg/mL (≈ 12.8 µM) | 37.55 °C | 37.6 °C | 37.8 °C | 37.9 °C | 37.95 °C | 25 µg/mL (≈ 51.2 µM) | 6.25 µg/mL (≈ 12.8 µM) | 12.5 µg/mL (≈ 25.6 µM) | MIC (Aspergillus niger): 25 µg/mL (≈ 51.2 µM); MIC (Staphylococcus aureus): 6.25 µg/mL (≈ 12.8 µM)
2 | O=C(O)c1cn(C2CC2)c2cc(N3CCNCC3)c(F)cc2c1=O [CIPROFLOXACIN] | – | – | – | – | – | – | – | – | – | 50 µg/mL (≈ 151 µM) | – | – | – | – | – | – | – | – | 25 µg/mL (≈ 75.4 µM) | 25 µg/mL (≈ 75.4 µM) | –
3 | CC1C(=O)CC(c2ccc(Cl)cc2)N(C(=O)CN2CCN(C)CC2)C1c1ccc(Cl)cc1 (stereo not drawn) | 49.2% | 37.85 °C | 6.25 µg/mL (≈ 13.2 µM) | 6.25 µg/mL (≈ 13.2 µM) | 70.4% | 37.92 °C | 37.65 °C | 37.95 °C | 37.5 °C | 12.5 µg/mL (≈ 26.3 µM) | 61.6% | 12.5 µg/mL (≈ 26.3 µM) | 37.65 °C | 37.7 °C | 37.89 °C | 37.96 °C | 37.05 °C | 50 µg/mL (≈ 105 µM) | 25 µg/mL (≈ 52.7 µM) | 25 µg/mL (≈ 52.7 µM) | MIC (Aspergillus niger): 25 µg/mL (≈ 52.7 µM); MIC (Staphylococcus aureus): 50 µg/mL (≈ 105 µM)
4 | CC1C(=O)CC(c2ccccc2)N(C(=O)CN2CCN(C)CC2)C1c1ccccc1 (stereo not drawn) | 6.3% | 38.02 °C | > 200 µg/mL | > 200 µg/mL | 15.6% | 38.1 °C | 38.01 °C | 38.2 °C | 38.95 °C | 200 µg/mL (≈ 493 µM) | 17.7% | > 200 µg/mL | 38.01 °C | 38.03 °C | 38.1 °C | 38.2 °C | 38.25 °C | 100 µg/mL (≈ 247 µM) | 200 µg/mL (≈ 493 µM) | 100 µg/mL (≈ 247 µM) | MIC (Aspergillus niger): 100 µg/mL (≈ 247 µM); MIC (Staphylococcus aureus): > 200 µg/mL
5 | Cc1ccc(C2C(C)C(=O)C(C)C(c3ccc(C)cc3)N2C(=O)CN2CCN(C)CC2)cc1 (stereo not drawn) | 42.6% | 37.9 °C | 25 µg/mL (≈ 55.9 µM) | 50 µg/mL (≈ 112 µM) | 54.6% | 38.95 °C | 37.7 °C | 38.01 °C | 37.6 °C | 25 µg/mL (≈ 55.9 µM) | 33.1% | 25 µg/mL (≈ 55.9 µM) | 37.8 °C | 37.9 °C | 37.95 °C | 38.02 °C | 38.11 °C | 12.5 µg/mL (≈ 27.9 µM) | 12.5 µg/mL (≈ 27.9 µM) | 100 µg/mL (≈ 223 µM) | MIC (Aspergillus niger): 12.5 µg/mL (≈ 27.9 µM); MIC (Staphylococcus aureus): 50 µg/mL (≈ 112 µM)
6 | CC1C(=O)C(C)C(c2ccccc2)N(C(=O)CN2CCN(C)CC2)C1c1ccccc1 (stereo not drawn) | 17.4% | 37.9 °C | 50 µg/mL (≈ 119 µM) | 100 µg/mL (≈ 238 µM) | 24.1% | 37.95 °C | 38.7 °C | 38.1 °C | 37.55 °C | 25 µg/mL (≈ 59.6 µM) | 13.9% | 50 µg/mL (≈ 119 µM) | 37.7 °C | 38.85 °C | 38.95 °C | 38 °C | 38.11 °C | 50 µg/mL (≈ 119 µM) | 12.5 µg/mL (≈ 29.8 µM) | 100 µg/mL (≈ 238 µM) | MIC (Aspergillus niger): 50 µg/mL (≈ 119 µM); MIC (Staphylococcus aureus): 50 µg/mL (≈ 119 µM)
